Experimental data of several laboratories.
Target: Tyrosine-protein kinase Fes/Fps (FES, Homo sapiens, UniProt P07332)

Compound	read-out	mode	technique	tested at	endpoint	result
O=c1[nH]c2ccccc2n1C1CCN(Cc2ccc(-c3[nH]c4cc5ncnc5cc4nc3-c3ccccc3)cc2)CC1	cell-free assay	–	–	0.5 µM	remaining signal	101%
Nc1ncc(-c2nc(N3CCOCC3)nc(N3CCOCC3)n2)c(C(F)F)n1	binding	–	competition with immobilised ligand	10 µM	remaining binding	91%
Cc1nn(C)cc1-c1nc2c(N3CCN(Cc4ccc(Cl)cc4)CC3)c(Cl)cnc2[nH]1	binding	–	competition with immobilised ligand	1 µM	remaining binding	100%
Cn1cc(-c2cc(F)cc(N3CCn4c(cc5c4CCCC5)C3=O)c2CO)cc(Nc2ccc(N3CCN(C4COC4)CC3)cn2)c1=O	enzyme activity	inhibitor	–	0.1 µM	inhibition	9%
c1ccc(C(NCCNC(c2ccccc2)c2ccccc2)c2ccccc2)cc1	enzyme activity	inhibitor	–	10 µM	inhibition	-2%
C#Cc1n[nH]c2c(-c3cn([C@@H](C)c4ccccc4)c(=O)[nH]c3=O)cc(F)cc12	enzyme activity	inhibitor	–	0.1 µM	inhibition	7.4%
COc1ncccc1-c1cnn2ccc(N3CCN(C(=O)OC(C)C)CC3)nc12	binding	–	competition with immobilised ligand	1 µM	remaining binding	100%
Cn1cc(-c2cccc(N3CCc4c(sc5c4CC(C)(C)C5)C3=O)c2CO)cc(Nc2ccncn2)c1=O	enzyme activity	inhibitor	–	1 µM	inhibition	4%
Cn1cncc1[C@@](O)(COc1ccc(C#N)cc1-c1ccc(OC(F)(F)F)cc1)c1ccc(C#N)cc1	cell-free assay	–	competition with immobilised ligand	1 µM	remaining binding	100%
C#Cc1n[nH]c2c(-c3cn(C(C)c4ccccn4)c(=O)[nH]c3=O)cc(F)cc12 (stereo not drawn)	enzyme activity	inhibitor	–	1 µM	inhibition	5.3%
CC(C)(C)c1cc(C=C(C#N)C#N)cc(Br)c1O	enzyme activity	inhibitor	–	0.5 µM	remaining activity	105%
C[C@H](C(=O)N[C@H]1COc2ccccc2[C@@H]1S(C)(=O)=O)c1ccc(F)cc1	enzyme activity	inhibitor	–	10 µM	inhibition	-14%
